# Reference: ChEMBL document CHEMBL2157880, “Synthesis, antimycobacterial and antibacterial activity of ciprofloxacin derivatives containing a N-substituted benzyl moiety” (2012)
# Tested on: Pseudomonas aeruginosa
# Assay: Antibacterial activity against Pseudomonas aeruginosa 10-15 after 18 to 24 hrs by NCCLS method
# Type: functional
# In short: (§1)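 Standard NCCLS (M100-S11) MIC testing against Gram-positive and Gram-negative strains. Plates were incubated at 35 °C for 18–24 h. The MIC was read as the lowest concentration giving complete inhibition of visible bacterial growth.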
row,SMILES,MIC
1,O=C(O)c1cn(C2CC2)c2cc(N3CCN(Cc4cc5c(cc4[N+](=O)[O-])OCO5)CC3)c(F)cc2c1=O,0.5 µg/mL

# Tested on: Staphylococcus epidermidis
# Assay: Antibacterial activity against methicillin-sensitive Staphylococcus epidermidis 10-15 after 18 to 24 hrs by NCCLS method
# Type: functional
# In short: (§2)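 Incubated at 35 °C for 18–24 h under NCCLS (M100-S11) standards. MIC was read as the lowest concentration giving complete inhibition of visible bacterial growth.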
row,SMILES,MIC
1,O=C(O)c1cn(C2CC2)c2cc(N3CCN(Cc4cc5c(cc4[N+](=O)[O-])OCO5)CC3)c(F)cc2c1=O,16 µg/mL

# Tested on: Pseudomonas aeruginosa
# Assay: Antibacterial activity against Pseudomonas aeruginosa 10-12 after 18 to 24 hrs by NCCLS method
# Type: functional
# In short: as §1
row,SMILES,MIC
1,O=C(O)c1cn(C2CC2)c2cc(N3CCN(Cc4cc5c(cc4[N+](=O)[O-])OCO5)CC3)c(F)cc2c1=O,1 µg/mL

# Tested on: Escherichia coli
# Assay: Antibacterial activity against Escherichia coli 10-3 after 18 to 24 hrs by NCCLS method
# Type: functional
# In short: as §1
row,SMILES,MIC
1,O=C(O)c1cn(C2CC2)c2cc(N3CCN(Cc4cc5c(cc4[N+](=O)[O-])OCO5)CC3)c(F)cc2c1=O,8 µg/mL

# Tested on: Klebsiella pneumoniae
# Assay: Antibacterial activity against Klebsiella pneumoniae 10-4 after 18 to 24 hrs by NCCLS method
# Type: functional
# In short: as §1
row,SMILES,MIC
1,O=C(O)c1cn(C2CC2)c2cc(N3CCN(Cc4cc5c(cc4[N+](=O)[O-])OCO5)CC3)c(F)cc2c1=O,> 128 µg/mL

# Tested on: Staphylococcus aureus
# Assay: Antibacterial activity against methicillin-resistant Staphylococcus aureus 10-13 after 18 to 24 hrs by NCCLS method
# Type: functional
# In short: as §2
row,SMILES,MIC
1,O=C(O)c1cn(C2CC2)c2cc(N3CCN(Cc4cc5c(cc4[N+](=O)[O-])OCO5)CC3)c(F)cc2c1=O,32 µg/mL

# Tested on: Staphylococcus aureus
# Assay: Antibacterial activity against methicillin-sensitive Staphylococcus aureus 10-13 after 18 to 24 hrs by NCCLS method
# Type: functional
# In short: as §1
row,SMILES,MIC
1,O=C(O)c1cn(C2CC2)c2cc(N3CCN(Cc4cc5c(cc4[N+](=O)[O-])OCO5)CC3)c(F)cc2c1=O,1 µg/mL

# Tested on: Escherichia coli
# Assay: Antibacterial activity against Escherichia coli 10-1 after 18 to 24 hrs by NCCLS method
# Type: functional
# In short: as §1
row,SMILES,MIC
1,O=C(O)c1cn(C2CC2)c2cc(N3CCN(Cc4cc5c(cc4[N+](=O)[O-])OCO5)CC3)c(F)cc2c1=O,32 µg/mL

# Tested on: Klebsiella pneumoniae
# Assay: Antibacterial activity against extended spectrum beta-lactamases producing Klebsiella pneumoniae 10-3 after 18 to 24 hrs by NCCLS method
# Type: functional
# In short: as §1
row,SMILES,MIC
1,O=C(O)c1cn(C2CC2)c2cc(N3CCN(Cc4cc5c(cc4[N+](=O)[O-])OCO5)CC3)c(F)cc2c1=O,> 128 µg/mL

# Tested on: Enterococcus faecalis
# Assay: Antibacterial activity against Enterococcus faecalis 10-5 after 18 to 24 hrs by NCCLS method
# Type: functional
# In short: as §1
row,SMILES,MIC
1,O=C(O)c1cn(C2CC2)c2cc(N3CCN(Cc4cc5c(cc4[N+](=O)[O-])OCO5)CC3)c(F)cc2c1=O,32 µg/mL

# Tested on: Klebsiella pneumoniae
# Assay: Antibacterial activity against Klebsiella pneumoniae 10-2 after 18 to 24 hrs by NCCLS method
# Type: functional
# In short: as §1
row,SMILES,MIC
1,O=C(O)c1cn(C2CC2)c2cc(N3CCN(Cc4cc5c(cc4[N+](=O)[O-])OCO5)CC3)c(F)cc2c1=O,64 µg/mL

# Tested on: Staphylococcus aureus
# Assay: Antibacterial activity against methicillin-resistant Staphylococcus aureus 10-15 after 18 to 24 hrs by NCCLS method
# Type: functional
# In short: as §2
row,SMILES,MIC
1,O=C(O)c1cn(C2CC2)c2cc(N3CCN(Cc4cc5c(cc4[N+](=O)[O-])OCO5)CC3)c(F)cc2c1=O,32 µg/mL

# Tested on: Staphylococcus aureus
# Assay: Antibacterial activity against Staphylococcus aureus ATCC 2592 after 18 to 24 hrs by NCCLS method
# Type: functional
# In short: as §1
row,SMILES,MIC
1,O=C(O)c1cn(C2CC2)c2cc(N3CCN(Cc4cc5c(cc4[N+](=O)[O-])OCO5)CC3)c(F)cc2c1=O,0.5 µg/mL

# Tested on: Escherichia coli
# Assay: Antibacterial activity against Escherichia coli ATCC 25922 after 18 to 24 hrs by NCCLS method
# Type: functional
# In short: as §1
row,SMILES,MIC
1,O=C(O)c1cn(C2CC2)c2cc(N3CCN(Cc4cc5c(cc4[N+](=O)[O-])OCO5)CC3)c(F)cc2c1=O,0.125 µg/mL

# Tested on: Enterococcus faecium
# Assay: Antibacterial activity against Enterococcus faecium 10-9 after 18 to 24 hrs by NCCLS method
# Type: functional
# In short: as §1
row,SMILES,MIC
1,O=C(O)c1cn(C2CC2)c2cc(N3CCN(Cc4cc5c(cc4[N+](=O)[O-])OCO5)CC3)c(F)cc2c1=O,16 µg/mL

# Tested on: Pseudomonas aeruginosa
# Assay: Antibacterial activity against Pseudomonas aeruginosa 10-9 after 18 to 24 hrs by NCCLS method
# Type: functional
# In short: as §1
row,SMILES,MIC
1,O=C(O)c1cn(C2CC2)c2cc(N3CCN(Cc4cc5c(cc4[N+](=O)[O-])OCO5)CC3)c(F)cc2c1=O,1 µg/mL

# Tested on: Streptococcus pneumoniae
# Assay: Antibacterial activity against Streptococcus pneumoniae 10-6 after 18 to 24 hrs by NCCLS method
# Type: functional
# In short: as §1
row,SMILES,MIC
1,O=C(O)c1cn(C2CC2)c2cc(N3CCN(Cc4cc5c(cc4[N+](=O)[O-])OCO5)CC3)c(F)cc2c1=O,16 µg/mL

# Tested on: Streptococcus pneumoniae
# Assay: Antibacterial activity against Streptococcus pneumoniae 10-1 after 18 to 24 hrs by NCCLS method
# Type: functional
# In short: as §1
row,SMILES,MIC
1,O=C(O)c1cn(C2CC2)c2cc(N3CCN(Cc4cc5c(cc4[N+](=O)[O-])OCO5)CC3)c(F)cc2c1=O,2 µg/mL

# Tested on: Enterococcus faecium
# Assay: Antibacterial activity against Enterococcus faecium 10-6 after 18 to 24 hrs by NCCLS method
# Type: functional
# In short: as §1
row,SMILES,MIC
1,O=C(O)c1cn(C2CC2)c2cc(N3CCN(Cc4cc5c(cc4[N+](=O)[O-])OCO5)CC3)c(F)cc2c1=O,2 µg/mL
